Records with an inconclusive call do not appear. Calls of active or inactive are those of the source.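 How the source made its calls: active means compounds whose fitted half-maximal growth inhibition concentration is at most ten times the top valid dose; inconclusive means flat curve with 30 to 70% inhibition, or poor fit; inactive means the rest.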
Experiments:
[1] = antifungal activity on resistant C. albicans strain – Alamar Blue, 48 h, dry powder, dose response (AID 493082); details: C. albicans CaCi-8 + fluconazole, Alamar Blue growth, 48 h; at 26 µM (top of the series)
Outline: (§1)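 Material: fluconazole-resistant Candida albicans strain CaCi-8. Reagent: fluconazole 8 µg/mL. Timing: 48 h compound exposure at 37 °C, 2 h dye step. Measured by: Alamar Blue fluorescence, Ex 544/Em 590 nm. Read-out basis: fungal growth, reduced fluorescence as inhibition.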

[2] = system: C. albicans CaCi-8 + fluconazole, Alamar Blue growth, 48 h; experiment: as above
Outline: as §1

Compound	activity change, negative = inhibition [1]	AC50 [2]
O=C(O)Cn1nc(-c2ccccc2)c2ccccc21	-8.51% (inactive)	
CCN(CC)C(=O)Cn1c2ccccc2c2nc3n(c(=O)c21)CCS3		10 µM
O=C(Cn1c2ccccc2c2ccncc21)N1CCCCC1	-24.1% (inactive)	
COC(=O)Cn1c(-c2ccccc2)nc2ccccc21		16.7 µM
O=C(Cn1c2ccccc2c2nc3n(c(=O)c21)CCS3)N1CCCCC1		4.91 µM
COC(=O)Cn1nc(-c2ccccc2)c2cccc(C(F)(F)F)c21	-12% (inactive)	
CC1CCN(C(=O)Cn2c3ccccc3c3nc4n(c(=O)c32)CCS4)CC1		2.06 µM
COC(=O)C(C)(C)n1nc(-c2ccccc2)c2ccccc21	-6.76% (inactive)	
O=C(Cn1nc(-c2ccccc2)c2ccccc21)OC1CCC1	-21.3% (inactive)	
O=C(Cn1c2ccc(F)cc2c2nc3n(c(=O)c21)CCS3)N1CCCCCC1	3.17% (inactive)	
COC(=O)Cn1nc(-c2ccccc2)c2ccc(C(F)(F)F)cc21	-34.9% (inactive)	
CCN(CC)C(=O)Cn1c2ccc(F)cc2c2nc3n(c(=O)c21)CCS3	24.6% (inactive)	
COC(=O)Cn1nc(-c2ccccc2C)c2ccccc21		8.07 µM
COC(=O)Cn1nc(-c2cccc(F)c2)c2ccccc21		14 µM
COC(=O)Cn1nc(-c2ccccc2)c2ccccc21		2.33 µM
COC(=O)Cn1nc(-c2ccc(F)cc2)c2ccccc21		16.1 µM
O=C1OCCC1n1nc(-c2ccccc2)c2ccccc21 (centres undefined)	-19.7% (inactive)	
COC(=O)Cn1nc(I)c2ccccc21		18.8 µM
O=C(Cn1c2ccc(F)cc2c2nc3n(c(=O)c21)CCS3)N1CCCC1		0.907 µM
O=C(Cn1c2ccccc2c2nc3n(c(=O)c21)CCS3)N1CCOCC1		7.67 µM
COC(=O)Cn1nc(-c2ccc(C#N)cc2)c2ccccc21		20 µM
O=C(Cn1c2ccc(F)cc2c2nc3n(c(=O)c21)CCS3)N1CCCCC1	12.2% (inactive)	
CCCCn1nc(-c2ccccc2)c2ccccc21	19.1% (inactive)	
O=C(Cn1c2ccccc2c2nc3n(c(=O)c21)CCS3)N1CCCC1		3.83 µM

— PubChem BioAssay AID493082 (Broad Institute, 2011)
